Data reported in ChEMBL document CHEMBL3085741, “Structure-activity relationships and molecular modeling of sphingosine kinase inhibitors” (J Med Chem, 2013).
Calls of active or inactive are those of the source. The calls are words filed in the database; no cut-off is given here.

What was measured:
Sphingosine kinase 1 [1] = target: T1, Sphingosine kinase 1 (Homo sapiens, UniProt Q9NYA1); assay: Inhibition of recombinant sphingosine kinase 1 (unknown origin) expressed in HEK293 cells using sphingosine as substrate at 50 uM after 30 mins relative to control in presence of [gamma32P]-ATP
In short: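 Single-point inhibitor test at 50 μM with 250 μM ATP. […] Activity is reported as % of control, where control (100%) is activity with sphingosine alone. n = 3, mean ± SD.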

Sphingosine kinase 1 [2] = target: T1, Sphingosine kinase 1; assay: Inhibition of recombinant sphingosine kinase 1 (unknown origin) expressed in HEK293 cells using sphingosine as substrate after 30 mins in presence of [gamma32P]-ATP
[3] = target: T2, Sphingosine kinase 2 (Homo sapiens) (UniProt Q9NRA0); assay: (§1) Inhibition of sphingosine kinase 2 (unknown origin) using sphingosine as substrate after 30 mins in presence of [gamma32P]-ATP
T2 sequence (whole entry): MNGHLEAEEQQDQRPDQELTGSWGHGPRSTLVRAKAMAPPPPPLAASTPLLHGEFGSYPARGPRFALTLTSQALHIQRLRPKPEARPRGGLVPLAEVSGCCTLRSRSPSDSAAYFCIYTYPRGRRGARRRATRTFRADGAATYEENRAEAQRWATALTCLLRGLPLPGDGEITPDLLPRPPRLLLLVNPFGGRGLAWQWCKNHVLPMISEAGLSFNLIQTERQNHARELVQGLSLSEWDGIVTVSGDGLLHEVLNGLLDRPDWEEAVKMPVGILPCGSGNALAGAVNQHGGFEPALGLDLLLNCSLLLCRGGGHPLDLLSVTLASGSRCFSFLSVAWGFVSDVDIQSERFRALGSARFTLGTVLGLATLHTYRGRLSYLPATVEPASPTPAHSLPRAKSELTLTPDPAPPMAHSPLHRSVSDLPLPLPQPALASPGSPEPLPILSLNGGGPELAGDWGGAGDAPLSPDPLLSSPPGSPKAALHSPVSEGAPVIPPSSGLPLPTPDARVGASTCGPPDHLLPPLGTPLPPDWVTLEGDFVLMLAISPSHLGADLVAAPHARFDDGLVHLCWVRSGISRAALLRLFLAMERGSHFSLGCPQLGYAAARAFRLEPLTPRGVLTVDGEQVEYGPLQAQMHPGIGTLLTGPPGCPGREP
In short: (§2)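 Results are given as % of the sphingosine-only control, and IC50 was derived from the curve. n = 3, ± SD.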

Sphingosine kinase 2 = target: T3, Sphingosine kinase 2 (Homo sapiens, UniProt Q9NRA0); assay: as §1; in short: as §2
T3 sequence (Q9NRA0 whole entry): T2 sequence (whole entry)

[4] = target: T2, Sphingosine kinase 2 (Homo sapiens); assay: Inhibition of sphingosine kinase 2 (unknown origin) using sphingosine as substrate at 50 uM after 30 mins relative to control in presence of [gamma32P]-ATP
[5] = target: T2, Sphingosine kinase 2 (Homo sapiens); assay: Activity at sphingosine kinase 2 (unknown origin) at 50 uM after 30 mins in presence of [gamma32P]-ATP
Sphingosine kinase 1 [6] = target: T1, Sphingosine kinase 1; assay: Inhibition of recombinant sphingosine kinase 1 (unknown origin) expressed in HEK293 cells using sphingosine as substrate at 100 uM after 30 mins relative to control in presence of [gamma32P]-ATP
[7] = 100 uM, in the assay text read “at 100 uM” for “at 50 uM”

T1 sequence (Q9NYA1 whole entry): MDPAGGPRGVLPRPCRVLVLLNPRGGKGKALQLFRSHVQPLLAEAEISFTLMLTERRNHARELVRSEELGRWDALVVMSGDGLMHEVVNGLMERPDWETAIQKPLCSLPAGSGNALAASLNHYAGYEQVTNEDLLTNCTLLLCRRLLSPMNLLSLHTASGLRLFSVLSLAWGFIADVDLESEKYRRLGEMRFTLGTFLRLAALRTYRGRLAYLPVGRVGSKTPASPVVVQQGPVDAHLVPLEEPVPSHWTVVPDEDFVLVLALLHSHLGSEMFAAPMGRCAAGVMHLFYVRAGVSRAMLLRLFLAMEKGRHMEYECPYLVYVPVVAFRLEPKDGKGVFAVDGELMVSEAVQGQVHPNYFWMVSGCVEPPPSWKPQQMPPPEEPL

Row | SMILES | inhibition (Sphingosine kinase 1 [1]) | also measured
1 | CCCCCCCCc1ccc(CCN2CCC(N=[N+]=[N-])CC2)cc1 | inactive | –
2 | CCCCCCCCCCCCc1ccc(CCN2CCC[C@@H]2CO)cc1 | – | IC50 (Sphingosine kinase 1 [2]): 5.3 µM; inhibition (Sphingosine kinase 1 [2]): Dose-dependent effect; inhibition [3]: Dose-dependent effect; IC50 (Sphingosine kinase 2): 5 µM
3 | CCCCCc1cn(-c2ccc(CCN3CCCCC3)cc2)nn1 | inactive | –
4 | CCCCCCCCCCCCc1ccc(C(=O)N2CCC(O)CC2)cc1 | inactive | –
5 | CCCCCCCCc1ccc(CCCN2CCC(O)CC2)cc1 | Active | –
6 | CCCCCCCCc1ccc(CCc2cccnc2)cc1 | inactive | –
7 | Cc1ccc(CCN2CCC[C@@H]2CO)cc1 | inactive | –
8 | CCCCCCCCc1ccc(-n2cc(-c3cccnc3)nn2)cc1 | inactive | –
9 | CCCCCCCCCCCCc1ccc(C(=O)N2CCC[C@H]2CO)cc1 | inactive | –
10 | CCCCCCCCc1ccc(C(=O)NCc2ccncc2)cc1 | inactive | –
11 | CCCCCCCCc1ccc(C[n+]2ccc(N3CCC(C)CC3)cc2)cc1 | inactive | inhibition ([4]; 50 uM): Active
12 | CCCCCCCCc1cn(-c2ccc(O)cc2)nn1 | inactive | –
13 | CCCCc1cn(-c2ccc(CCN3CCCCC3)cc2)nn1 | inactive | –
14 | CCCCCCCCc1cn(-c2ccc(CCO)cc2)nn1 | inactive | –
15 | CCCCCCCCCCCCc1ccc(CCN2CCC[C@H]2CO)cc1 | – | Activity [5]: Active; inhibition [4, 7]: 49.7%; inhibition (Sphingosine kinase 1 [6]): 49.9%
16 | CCCCCCCCc1ccc(C(=O)Nc2ccc(CCO)cc2)cc1 | inactive | –
17 | CCCCCCCCc1ccc(CCN2CC[C@@H](O)C2)cc1 | Active | –
18 | CCCCCCCCc1cn(-c2ccc(CCN3CCCCC3)cc2)nn1 | inactive | –
19 | CCCCCCCCc1ccc(CCN2CCC[C@@H]2CO)cc1 | – | IC50 (Sphingosine kinase 1 [2]): 2.2 µM; inhibition (Sphingosine kinase 1 [2]): Dose-dependent effect; inhibition [3]: Dose-dependent effect; IC50 (Sphingosine kinase 2): 5.2 µM
20 | CCCCCc1cn(-c2ccc(CC[N+]3(C)CCCCC3)cc2)nn1 | inactive | inhibition ([4]; 50 uM): inactive
21 | CCCCCCCCc1ccc(CCN2CCC(F)CC2)cc1 | inactive | –

Row | SMILES | inhibition (Sphingosine kinase 1 [1]) | also measured
22 | CCCCCCCCc1ccc(CCN2CCC(N)CC2)cc1 | – | IC50 (Sphingosine kinase 1 [2]): 16.9 µM; inhibition (Sphingosine kinase 1 [2]): Dose-dependent effect
23 | Cc1ccc(CCN2CCC(N)CC2)cc1 | inactive | –
24 | CCCCCCCCc1cn(-c2ccc(CC[N+]3(C)CCCCC3)cc2)nn1 | inactive | inhibition ([4]; 50 uM): inactive
25 | CCCCCCCCc1ccc(C(=O)Nc2ccc(O)cc2)cc1 | inactive | –
26 | CCCCCCCCc1ccc(CCCCN2CCC(O)CC2)cc1 | Active | –
27 | CCCCCCCCc1ccc(CCN2CCC(OC)CC2)cc1 | inactive | –
28 | CCCCCCCCc1ccc(CCN2CCC[C@H]2CO)cc1 | – | Activity [5]: Active; inhibition [4, 7]: 45.7%; inhibition (Sphingosine kinase 1 [6]): 72.2%
29 | CCCCCc1cn(-c2ccc(CCN3CCC(O)CC3)cc2)nn1 | inactive | –
30 | CCCCCCCCc1ccc(CN2CCC(O)CC2)cc1 | Active | –
31 | CCCCCCCCc1cn(-c2ccc(CCN3CCC(O)CC3)cc2)nn1 | Active | –
32 | CCCCc1cn(-c2ccc(CC[N+]3(C)CCCCC3)cc2)nn1 | inactive | inhibition ([4]; 50 uM): inactive
33 | Cc1ccc(CCN2CCC(O)CC2)cc1 | inactive | –
34 | CCCCCCCCc1ccc(CCN2CC[C@H](O)C2)cc1 | Active | –
35 | CCCCCCCCCCCCc1ccc(CCN2CCC(N)CC2)cc1 | inactive | –
36 | CCCCCCCCc1ccc(C(=O)N2CCC(O)CC2)cc1 | inactive | –
37 | CCCCCCCCc1ccc(CCc2ccc[n+](C)c2)cc1 | inactive | inhibition ([4]; 50 uM): inactive
38 | CCCCCCCCCCCCc1ccc(C(=O)N2CCC[C@@H]2CO)cc1 | inactive | –
39 | Cc1ccc(CCN2CCC(N=[N+]=[N-])CC2)cc1 | inactive | –
40 | CCCCCCCCc1ccc(CCN2CCC(=O)CC2)cc1 | – | inhibition ([4]; 50 uM): Active
41 | CCCCc1cn(-c2ccc(CCN3CCC(O)CC3)cc2)nn1 | inactive | –
